Experimental data from different studies.
Protocols differ between the studies behind these lines.
Target: Serine/threonine-protein kinase 26 (STK26, Homo sapiens, UniProt Q9P289)

Compound | effect on | technique | tested at | remaining binding [%]
O=C(NCCCN1CCOCC1)c1ccc(Nc2nccc(-c3cc4ccccc4s3)n2)cc1 | binding | competition with immobilised ligand | 1 µM | 87
C[C@@H](c1ccc(-n2cnc3c(N)ncnc32)cc1)N1CCc2nn(C)c(Cc3ccccc3)c2C1=O | binding | competition with immobilised ligand | 0.1 µM | 88
Cc1nc(C2CCN(C(=O)c3ccc(OC(F)(F)F)cc3N)CC2)c2ncc(N3CCN(C)CC3)cc2n1 | cell-free assay | competition with immobilised ligand | 1 µM | 100
COc1cnc(Nc2cccc(S(N)(=O)=O)c2)nc1N1CCN(c2ccccc2)CC1 | binding | competition with immobilised ligand | 1 µM | 78
O=C(c1ccc(Nc2ncc(Cl)c(-c3ccc(Cl)s3)n2)cc1)N1CCC(N2CCCC2)CC1 | binding | competition with immobilised ligand | 1 µM | 30
FC(F)(F)Oc1cccc(-c2cnc3ccc(-c4ccncc4)nn23)c1 | cell-free assay | competition with immobilised ligand | 5 µM | 59
O=C(c1ccc(Nc2nccc(-c3cc4ccccc4s3)n2)cc1)N1CCC(N2CCCC2)CC1 | binding | competition with immobilised ligand | 1 µM | 99
CC(=O)c1c(NS(C)(=O)=O)c2cc(-c3ccc(Cl)cc3)c(-c3ccc(Cl)cc3Cl)nc2n(C)c1=O | cell-free assay | competition with immobilised ligand | 1 µM | 84
O=C(Nc1c[nH]nc1C(=O)NC1CCNCC1)c1cc(F)cc(F)c1 | binding | competition with immobilised ligand | 1 µM | 68
CCN1CCN(Cc2ccc(C(=O)Nc3ccc(C)c(Oc4ccc5c(c4)CC(=O)N5)c3)cc2C(F)(F)F)CC1 | binding | competition with immobilised ligand | 1 µM | 100
NS(=O)(=O)c1cc(NC(=O)C2(c3ccccc3Cl)CC2)ccc1Oc1cccc(Cl)c1 | cell-free assay | competition with immobilised ligand | 1 µM | 100
CN1CCN(c2ccc(Nc3nccc(-c4ccccc4)n3)cc2C(F)(F)F)CC1 | binding | – | 10 µM | 81
COc1cnc(Nc2cccc(S(N)(=O)=O)c2)nc1N1CCN(c2ccccc2)C(=O)C1 | binding | competition with immobilised ligand | 1 µM | 83
CCC(=O)N[C@@H]1CC[C@H](C(=O)N(C)c2ccc(-c3nc4ccccc4o3)cc2)C1 | cell-free assay | competition with immobilised ligand | 1 µM | 77
